The record followed here is PubChem BioAssay.

Calls of active or inactive are those of the source.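 How the source made its calls, unless noted: active means fluorescence slope after compound addition differing from the mean of all screened samples at 99.7% confidence, in either direction; inactive means the rest.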

Test [1] can be described thus: inhibitors of TNFa-induced NFkB p65 translocation, primary screen, imaging, HUVEC, MLSMR starter and 10KST1 sets (AID 438;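 active means inhibition above 20% together with a positive visual image hit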;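 further: compound added about 3h40 before a 20 min TNFalpha stimulation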;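 on inhibition: signal is the nuclear over cytoplasmic p65 intensity ratio per well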). The following applies: HUVEC TNFa-induced p65 nuclear translocation; cell count: measured here: nuclei count (cytotoxicity indicator), at 2.08 µM; inhibition: at 2 µM, stronger effect = higher value, 0% TNFa-plus-vehicle, 100% no-TNFa wells.
Test [2] in a line: endothelial E-selectin expression blockers – imaging, HUVEC, immunofluorescence, MLSMR starter and 10KST1 sets, primary screen (AID 487;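 active means visually confirmed hit in the image check and inhibition above 20%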;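 on inhibition: signal is fraction of cell area covered by stained E-selectin grains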;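 on nuclei count: 100% = median nuclei count of all wells on the same plate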). The conditions noted are these: HUVEC TNFalpha-induced E-selectin immunofluorescence imaging, at 2 µM; inhibition: stronger effect = higher value; nuclei count: measured here: cell number, toxicity.
Test [3] in a line: Primary imaging screen for DUSP6 inhibitors that restore phospho-Erk in transfected HeLa cells, chemical complementation (AID 609;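 active means compounds giving at least 50% inhibition in the cell-based MKP-3 phosphatase rescue imaging test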;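 on inhibition: phospho-Erk level distribution per well compared with pooled transfected vehicle control wells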). The conditions noted are these: HeLa MKP-3 transfected, phospho-Erk imaging KS statistic, at 10 µM, cells stimulated with TPA for 15 min.
For test [4], the target named is Dual specificity protein phosphatase 6 (Homo sapiens) (UniProt Q16828). The test is described as above. The following applies: HeLa MKP-3 transfected, phospho-Erk imaging KS statistic; at 10 µM; stronger effect = higher value; cells stimulated with TPA for 15 min.
Test [5] has as its target Voltage-gated potassium channel subunit beta-2 (Rattus norvegicus) (UniProt P62483). Briefly: inhibitors of rat Kvbeta2 reductase activity – biochemical, NADPH fluorescence, primary screen (AID 622;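 active means fluorescence slope higher than the sample average by over 3 SD, cut at about -0.22 in these data, passing the limit was not always enough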;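 further: slope of raw intensity against log time taken from 70 to 1610 s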). The conditions noted are these: recombinant KvBeta, 4-cyanobenzaldehyde reduction, at 10 µM, stronger effect = higher value.
The target is the same in test [6]. Briefly: enhancers of rat Kvbeta2 NADPH turnover – biochemical, NADPH fluorescence, primary screen (AID 623;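 active means NADPH fluorescence slope more negative than the mean of all samples by about 3 SD, 99.7% confidence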;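 further: fluorescence intensity change per second fitted from 20 to 320 s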). The conditions noted are these: Recombinant KvBeta, NADPH fluorescence decrease slope, 10 min; at 10 µM; stronger effect = lower value.
Test [7] has as its target Alpha-2C adrenergic receptor (Homo sapiens) (UniProt P18825). Briefly: compounds altering alpha2C-coupled GIRK flux – cell-based, HEK293 alpha2C/GIRK1/2, thallium flux, primary screen (AID 624).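 Further: slope of fluorescence ratio to pre-addition baseline per second over 15 to 24 s.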 The conditions noted are these: thallium flux BTC fluorescence, at 10 µM, actives lie on both sides.
Test [8] can be described thus: inhibitors of larval lipid processing in zebrafish, primary screen, whole organism, PED6 fluorescence, gall bladder and intestine (AID 686;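 active means a full or partial loss of lipid-probe fluorescence in the fish gall bladder, intestine or both, judged by eye; inactive means no fluorescence loss, or compound toxic to the fish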;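 further: larvae 5 to 7 days old with five fish per well; signal comes from phospholipase A2 cleavage of quenched PED6 carried via bile; overnight exposure to compound and PED6 before scoring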). The conditions noted are these: Zebrafish larvae PED6 lipid processing, fluorescence scoring; screened at 20 µM (by protocol). The gist of the method: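 Test system – live zebrafish larvae aged 5-7 days, whole organism · Buffer or medium – E3 fish medium · Reagent – quenched phospholipase substrate PED6, 100 nM final, ingested by larvae · Doses – 20 µM single dose · Incubation – overnight compound and PED6 incubation · Technique – visual fluorescence microscopy scoring of gall bladder, gut · Read-out basis – visual per-well fluorescence inhibition score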

Test [9] can be described thus: loss of swimming-algae plug formation – whole organism, Chlamydomonas reinhardtii, WT vs cilia-less mutant, absorbance, 96-well, primary screen (AID 463189;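 active means inhibition at or above 50% relative to wild type and mutant plate controls; inactive means inhibition below 50%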;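 further: 0% = wild type cc124 cells in DMSO and 100% = ciliumless bld1 mutant cells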). The conditions noted are these: Chlamydomonas reinhardtii gravitaxis, OD600 absorbance, 2 days; at 10 µM; stronger effect = higher value.
Where [10] appears, read: measured here: cell density z-score.
The mark [11] stands for this setting: measured here: nuclear c-Myc green intensity z-score.
Where [12] appears, read: measured here: nuclear pErk red intensity z-score, stronger effect = higher value.

Chain of Alpha-2C adrenergic receptor (Homo sapiens) (P18825 whole entry, looked up): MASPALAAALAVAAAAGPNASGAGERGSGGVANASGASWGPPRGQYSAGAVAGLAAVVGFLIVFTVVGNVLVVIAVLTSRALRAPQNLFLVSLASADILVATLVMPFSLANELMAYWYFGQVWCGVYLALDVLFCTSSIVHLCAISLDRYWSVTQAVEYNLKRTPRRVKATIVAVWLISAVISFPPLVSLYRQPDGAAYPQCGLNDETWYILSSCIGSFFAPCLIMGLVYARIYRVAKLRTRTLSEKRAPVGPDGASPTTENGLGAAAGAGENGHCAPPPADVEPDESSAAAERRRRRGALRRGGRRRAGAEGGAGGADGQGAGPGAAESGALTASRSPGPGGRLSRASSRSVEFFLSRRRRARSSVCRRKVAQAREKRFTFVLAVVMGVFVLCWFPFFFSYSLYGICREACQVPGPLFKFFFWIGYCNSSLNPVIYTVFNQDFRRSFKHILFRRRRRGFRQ
Chain of Dual specificity protein phosphatase 6 (Homo sapiens) (Q16828 whole entry, looked up): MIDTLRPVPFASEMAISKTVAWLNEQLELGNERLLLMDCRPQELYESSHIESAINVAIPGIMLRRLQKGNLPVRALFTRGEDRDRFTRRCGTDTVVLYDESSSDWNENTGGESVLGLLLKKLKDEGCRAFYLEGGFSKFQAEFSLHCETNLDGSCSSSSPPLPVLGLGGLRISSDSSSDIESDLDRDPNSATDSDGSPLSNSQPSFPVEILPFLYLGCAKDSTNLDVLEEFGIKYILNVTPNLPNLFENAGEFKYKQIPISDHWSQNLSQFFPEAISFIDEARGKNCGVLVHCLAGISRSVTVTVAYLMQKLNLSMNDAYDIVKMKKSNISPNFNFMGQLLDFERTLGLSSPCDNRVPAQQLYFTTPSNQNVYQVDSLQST
Chain of Voltage-gated potassium channel subunit beta-2 (Rattus norvegicus) (P62483 whole entry, looked up): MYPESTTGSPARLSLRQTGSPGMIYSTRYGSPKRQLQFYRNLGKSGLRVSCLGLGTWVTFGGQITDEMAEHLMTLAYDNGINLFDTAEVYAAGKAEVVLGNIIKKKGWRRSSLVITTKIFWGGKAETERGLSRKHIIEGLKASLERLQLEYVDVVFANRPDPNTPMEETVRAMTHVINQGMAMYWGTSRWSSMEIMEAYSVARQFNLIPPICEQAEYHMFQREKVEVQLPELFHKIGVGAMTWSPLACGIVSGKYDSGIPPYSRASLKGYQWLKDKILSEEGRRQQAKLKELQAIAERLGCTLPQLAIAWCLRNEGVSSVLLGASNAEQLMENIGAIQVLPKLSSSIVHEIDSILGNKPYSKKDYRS

Take `CCCCNC(=O)c1c(N)n(/N=C/c2cccnc2)c2nc3ccccc3nc12`: in test [1], the cell count was found to be 474. Further, the inhibition in [1] is 4.9% (inactive); in [2] it was -130% (inactive); in test [4] it was 24.5% (inactive); in [9], 29% (inactive). Further, in test [2], the nuclei count was found to be 139%. In addition, the z-score in test [3] (setting [10]) is 1.68; in [3] (setting [11]) it was -0.352; in [3] (setting [12]), 0.256. Besides, the fluorescence slope in test [5] was -0.456 (inactive). Further, in test [6], the NADPH fluorescence slope is 5.4e-07 (inactive). Further, the slope in [7] was 0.0052 (inactive). Further, the molecule was classed as inactive in test [8].

As for `CCOC(=O)CSC1=C(C#N)C(c2ccc(OC)cc2)C2=C(CC(C)(C)CC2=O)N1` (stereo unspecified), in test [1], the cell count was found to be 362. Besides, the inhibition in test [1] is -10.7% (inactive); in test [2], -126% (inactive); in [4], -8.59% (inactive); in test [9], 25.7% (inactive). The molecule further showed a nuclei count in test [2] of 174%. For the same molecule, the z-score in [3] (setting [10]) was 0.65; in [3] (setting [11]) it was -1.25; in test [3] (setting [12]) it was -0.233. In addition, in test [5], the fluorescence slope is -0.411 (inactive). Moreover, the NADPH fluorescence slope in test [6] is -0.000354 (inactive). Also, the slope in [7] is 0.00489 (inactive). In addition, the call in [8] was inactive.

`COC(=O)c1ccc(=O)n(Cc2ccco2)c1`: the cell count in test [1] turned out to be 300. Also, the inhibition in test [1] was -2.7% (inactive); in test [2], -70.6% (inactive); in test [4], -6.48% (inactive); in [9], -14.2% (inactive). This molecule showed a nuclei count in test [2] of 107%. Besides, the z-score in test [3] (setting [10]) is -1.23; in [3] (setting [11]) it was 1.62; in test [3] (setting [12]) it was -0.83. The fluorescence slope in test [5] was -0.404 (inactive). In addition, in [6], the NADPH fluorescence slope was -1.8e-06 (inactive). Moreover, the slope in [7] was 0.00511 (inactive). For the same molecule, in test [8], the molecule was classed as inactive.

As for `O=C(c1nsnc1-c1ccccc1O)N1CCCCC1`, the cell count in test [1] worked out at 500. The inhibition in [1] was -8% (inactive); in test [2], -58.8% (inactive); in [4], 17.8% (inactive); in [9], 24.8% (inactive). The nuclei count in test [2] turned out to be 86.9%. Besides, the z-score came out at 0.333 in test [3] (setting [10]), 0.0172 in [3] (setting [11]) and 0.334 in [3] (setting [12]). The fluorescence slope in test [5] is -0.563 (inactive). In test [6], the NADPH fluorescence slope was -9.1e-06 (inactive). For the same molecule, the slope in [7] was 0.007 (inactive). Besides, the call in test [8] was inactive.

In the case of `CCCOc1ccc(C2NC(=O)NC2=O)cc1` (stereo unspecified), the cell count in [1] was determined as 614. In addition, the inhibition was -8% (inactive) in test [1], -260% (inactive) in test [2], -0.159% (inactive) in test [4] and -17% (inactive) in test [9]. Also, the nuclei count in [2] was found to be 113%. Also, the results for the z-score in [3] (setting [10]), in test [3] (setting [11]) and in [3] (setting [12]) were -0.563, 1.62 and 0.505, respectively. The fluorescence slope in test [5] is -0.511 (inactive). Moreover, the NADPH fluorescence slope in test [6] is -7.1e-05 (inactive). In addition, the slope in [7] was 0.00583 (inactive). Besides, in test [8], the result was inactive.

With `COc1ccc(-c2cc(-c3ccccc3)n3ncnc3n2)cc1`, in test [1], the cell count turned out to be 451. The inhibition was 3.2% (inactive) in test [1], -35.1% (inactive) in test [2], -1.12% (inactive) in test [4] and -19.8% (inactive) in [9]. Also, in test [2], the nuclei count came to 162%. Further, the z-score is 1.29 in test [3] (setting [10]), 1.44 in [3] (setting [11]) and -0.816 in test [3] (setting [12]). In addition, the fluorescence slope in test [5] was -0.00896 (inactive). Moreover, the NADPH fluorescence slope in test [6] was -5.1e-07 (inactive). Besides, the slope in test [7] is 0.00473 (inactive). For the same molecule, in test [8], the outcome was inactive.

On to `CCCOc1ccc(N2C(=O)CC(N(Cc3ccc(S(N)(=O)=O)cc3)C(=O)CC)C2=O)cc1` (stereo unspecified), for which, in test [1], the cell count worked out at 441. Further, the inhibition in test [1] was -4.6% (inactive); in [2], -308% (inactive); in [4] it was -7.28% (inactive); in test [9], 2.36% (inactive). In addition, the nuclei count in test [2] is 184%. Besides, the z-score in [3] (setting [10]) was -0.613; in test [3] (setting [11]), 0.516; in [3] (setting [12]), 0.905. The fluorescence slope in test [5] was -0.326 (inactive). Also, in [6], the NADPH fluorescence slope was 1.9e-05 (inactive). In test [7], the slope was 0.00479 (inactive). For the same molecule, the molecule was classed as inactive in [8].
